According to ChEMBL document CHEMBL1129475, “Water soluble inhibitors of topoisomerase I: quaternary salt derivatives of camptothecin” (J Med Chem, 1996):
≈ marks a conversion by molar mass, not a printed value.

Key:
[1] = Solubility was measured in D2O using 1H NMR integration of the C-20 ethyl group against internal standard 1,4-dioxane; assay type: physicochemical
Procedure, shortened: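 Compound equilibrated ≥30 min in D2O containing 1,4-dioxane (0.015 M standardized solution) as internal standard, then filtered. 300-MHz ¹H spectrum; the C-18 methyl triplet at 0.8–0.9 ppm was integrated against the dioxane signal at 3.75 ppm.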

SK-OV-3 = experiment: Human tumor cell cytotoxicity assay was performed using MTT (SK-OV3 cell line ); assay type: functional, cell-based
SK-VLB = experiment: Human tumor cell cytotoxicity assay was performed using MTT (SKVLB cell line ); assay type: functional, cell-based
[2] = MDR ratio is defined as the quotient of SKVLB IC50/SKOV3 IC50; assay type: functional
Procedure, shortened: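 Ratio of SKVLB IC50 to SKOV3 IC50, each from the 96 h MTT cytotoxicity assay with a four-parameter logistic fit.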

HT-29 = experiment: Human tumor cell cytotoxicity assay was performed using MTT (HT-29 cell line ); assay type: functional, cell-based
Mus musculus [3] = experiment: Mean body weight loss for animals in all experimental conditions at dose 14 mg/Kg in HT-29 human colon xenograft infected mice; assay type: functional
Procedure, shortened: (§1)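 Female nu/nu mice (18-24 g) carrying subcutaneous HT-29 flank tumors; N=6 per group. Compound given s.c. twice weekly for 5 weeks over a dose range including the highest dose found in naive mice. Caliper tumor volume = length×width²/2. T/B = tumor volume at end of treatment over initial volume. Body weight monitored; mean weight loss per group.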

Mus musculus [4] = experiment: Mean body weight loss for animals in all experimental conditions at dose 8 mg/Kg in HT-29 human colon xenograft infected mice; assay type: functional; procedure, shortened: as §1
Mus musculus [5] = experiment: Efficacy against HT-29 human colon xenograft infected mice expressed as tumor growth ratio at dose 12 mg/Kg; assay type: functional; procedure, shortened: as §1
Mus musculus [6] = experiment: Efficacy against HT-29 human colon xenograft infected mice expressed as tumor growth ratio at dose 14 mg/Kg; assay type: functional; procedure, shortened: as §1
Mus musculus [7] = experiment: Efficacy against HT-29 human colon xenograft infected mice expressed as tumor growth ratio at dose 8 mg/Kg; assay type: functional; procedure, shortened: as §1
Mus musculus [8] = experiment: Compound was tested for number of deaths of the animals at a dose of 12 mg/Kg in mice; assay type: ADME, organism-based; conditions: in vivo; procedure, shortened: as §1
Mus musculus [9] = experiment: Compound was tested for number of deaths of the animals at a dose of 14 mg/Kg in mice; assay type: ADME, organism-based; conditions: in vivo; procedure, shortened: as §1
Mus musculus [10] = experiment: Compound was tested for number of deaths of the animals at a dose of 8 mg/Kg in mice; assay type: ADME, organism-based; conditions: in vivo; procedure, shortened: as §1
Mus musculus [11] = species on record: Mus musculus; experiment: Maximally tolerated dose that caused <=30% body weight loss in mice; assay type: functional
Procedure, shortened: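 Highest single s.c. bolus dose in tumor-free nude mice causing ≤30% body weight loss.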

Mus musculus [12] = experiment: Delay in tumor growth in drug treated animals compared to controls at a dose of 80(mg/kg); assay type: functional
Procedure, shortened: (§2)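 Tumor growth delay in nude mice with HT-29 xenografts, N=6. The dose from a single s.c. bolus in tumor-free mice was split into three s.c. portions given over one day. T/C = difference in days for tumors to reach 500% of initial volume, treated versus control.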

Mus musculus [13] = experiment: Mean body weight loss for animals in all experimental conditions at dose 12 mg/Kg in HT-29 human colon xenograft infected mice; assay type: functional; procedure, shortened: as §1
Mus musculus [14] = experiment: Mean body weight loss for animals in all experimental conditions at dose 11 mg/Kg in HT-29 human colon xenograft infected mice; assay type: functional; procedure, shortened: as §1
Mus musculus [15] = experiment: Mean body weight loss for animals in all experimental conditions at dose 5 mg/Kg in HT-29 human colon xenograft infected mice; assay type: functional
Procedure, shortened: (§3)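 HT-29 subcutaneous xenografts in female nu/nu mice, N=6 per group. Subcutaneous dosing twice weekly for 5 weeks. Body weight was monitored and reported as mean percent loss per group. A loss of 30% or more was considered lethal.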

Mus musculus [16] = experiment: Mean body weight loss for animals in all experimental conditions at dose 7 mg/Kg in HT-29 human colon xenograft infected mice; assay type: functional; procedure, shortened: as §3
Mus musculus [17] = experiment: Mean body weight loss for animals in all experimental conditions at dose 9 mg/Kg in HT-29 human colon xenograft infected mice; assay type: functional; procedure, shortened: as §3
Mus musculus [18] = experiment: Efficacy against HT-29 human colon xenograft infected mice expressed as tumor growth ratio at dose 5 mg/Kg; assay type: functional
Procedure, shortened: (§4)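 Female nu/nu mice (18-24 g) bearing subcutaneous HT-29 flank tumours, N=6 per group. Dosed subcutaneously twice weekly for 5 weeks over a dose range that included the highest dose, which was set in naive mice. Caliper volume = length×width²/2. T/B = group mean tumour volume at end of treatment divided by initial mean volume.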

Mus musculus [19] = experiment: Efficacy against HT-29 human colon xenograft infected mice expressed as tumor growth ratio at dose 7 mg/Kg; assay type: functional; procedure, shortened: as §4
Mus musculus [20] = experiment: Efficacy against HT-29 human colon xenograft infected mice expressed as tumor growth ratio at dose 9 mg/Kg; assay type: functional; procedure, shortened: as §4
Mus musculus [21] = experiment: Efficacy against HT-29 human colon xenograft infected mice expressed as tumor growth ratio at dose 11 mg/Kg; assay type: functional; procedure, shortened: as §4
Mus musculus [22] = experiment: Compound was tested for number of deaths of the animals at a dose of 11 mg/Kg in mice; assay type: ADME, organism-based; conditions: in vivo; procedure, shortened: as §1
Mus musculus [23] = experiment: Compound was tested for number of deaths of the animals at a dose of 5 mg/Kg in mice; assay type: ADME, organism-based; conditions: in vivo; procedure, shortened: as §1
Mus musculus [24] = experiment: Compound was tested for number of deaths of the animals at a dose of 7 mg/Kg in mice; assay type: ADME, organism-based; conditions: in vivo; procedure, shortened: as §1
Mus musculus [25] = experiment: Compound was tested for number of deaths of the animals at a dose of 9 mg/Kg in mice; assay type: ADME, organism-based; conditions: in vivo; procedure, shortened: as §1
Mus musculus [26] = experiment: Delay in tumor growth in drug treated animals compared to controls at a dose of 54(mg/kg); assay type: functional
Mus musculus [27] = experiment: Delay in tumor growth in drug treated animals compared to controls at a dose of 100(mg/kg); assay type: functional; procedure, shortened: as §2
Mus musculus [28] = experiment: Delay in tumor growth in drug treated animals compared to controls at a dose of 48(mg/kg); assay type: functional; procedure, shortened: as §2
Mus musculus [29] = experiment: Mean body weight loss for animals in all experimental conditions at dose 10.5 mg/Kg in HT-29 human colon xenograft infected mice; assay type: functional; procedure, shortened: as §1
Mus musculus [30] = experiment: Mean body weight loss for animals in all experimental conditions at dose 9.5 mg/Kg in HT-29 human colon xenograft infected mice; assay type: functional; procedure, shortened: as §1
Mus musculus [31] = experiment: Efficacy against HT-29 human colon xenograft infected mice expressed as tumor growth ratio at dose 10.5 mg/Kg; assay type: functional; procedure, shortened: as §1
Mus musculus [32] = experiment: Efficacy against HT-29 human colon xenograft infected mice expressed as tumor growth ratio at dose 9.5 mg/Kg; assay type: functional; procedure, shortened: as §1
Mus musculus [33] = experiment: Compound was tested for number of deaths of the animals at a dose of 10.5 mg/Kg in mice; assay type: ADME, organism-based; conditions: in vivo; procedure, shortened: as §1
Mus musculus [34] = experiment: Compound was tested for number of deaths of the animals at a dose of 9.5 mg/Kg in mice; assay type: ADME, organism-based; conditions: in vivo; procedure, shortened: as §1

Row | SMILES | solubility [1] [µg/mL] | IC50 (SK-OV-3) [nM] | IC50 (SK-VLB) [nM] | Ratio [2] | IC50 (HT-29) [nM] | MTD (Mus musculus [11]) [mg/kg] | further results
1 | CC[C@@]1(O)C(=O)OCc2c1cc1n(c2=O)Cc2c-1nc1cc3c(cc1c2C[n+]1ccccn1)OCCO3 | 910 | 69 | 94 | 1 | – | – | –
2 | CC[C@@]1(O)C(=O)OCc2c1cc1n(c2=O)Cc2c-1nc1cc3c(cc1c2Cn1ccnc1)OCO3 | < 500 | – | – | – | – | – | –
3 | CC[C@@]1(O)C(=O)OCc2c1cc1n(c2=O)Cc2c-1nc1cc3c(cc1c2C[n+]1ccncc1)OCCO3 | 1400 | 11 | 870 | 80 | 16 | 100 | BW loss (Mus musculus [3]): 13%; BW loss (Mus musculus [4]): 21%; Efficacy (Mus musculus [5]): 0.7; Efficacy (Mus musculus [6]): 0.32; Efficacy (Mus musculus [7]): 2.1; Deaths (Mus musculus [8]): 0; Deaths (Mus musculus [9]): 0; Deaths (Mus musculus [10]): 0; T/C (Mus musculus [12]): 14 days; BW loss (Mus musculus [13]): 27%
4 | CC[C@@]1(O)C(=O)OCc2c1cc1n(c2=O)Cc2cc3c(CN(C)C)c(O)ccc3nc2-1 [TOPOTECAN] | 2100 (≈ 4.98 mM) | – | – | – | – | 54 | BW loss (Mus musculus [14]): 23%; BW loss (Mus musculus [15]): 15%; BW loss (Mus musculus [16]): 11%; BW loss (Mus musculus [17]): 17%; Efficacy (Mus musculus [18]): 8.6; Efficacy (Mus musculus [19]): 7; Efficacy (Mus musculus [20]): 4.3; Efficacy (Mus musculus [21]): 2.9; Deaths (Mus musculus [22]): 0; Deaths (Mus musculus [23]): 0; Deaths (Mus musculus [24]): 0; Deaths (Mus musculus [25]): 2; T/C (Mus musculus [26]): 10 days
5 | CC[C@@]1(O)C(=O)OCc2c1cc1n(c2=O)Cc2c-1nc1cc3c(cc1c2C[n+]1ccccc1)OCO3 | > 4500 | 74 | 72 | 1 | 70 | >100 | T/C (Mus musculus [27]): 4 days
6 | CC[C@@]1(O)C(=O)OCc2c1cc1n(c2=O)Cc2c-1nc1cc3c(cc1c2C[n+]1ccccn1)OCO3 | > 3100 | 83 | 130 | 2 | – | – | –
7 | CC[C@@]1(O)C(=O)OCc2c1cc1n(c2=O)Cc2c-1nc1cc3c(cc1c2Cn1cc[n+](C)c1)OCCO3 | 1300 | – | – | – | – | – | –
8 | CC[C@@]1(O)C(=O)OCc2c1cc1n(c2=O)Cc2c-1nc1cc3c(cc1c2C[n+]1cccc(CO)c1)OCO3 | > 4400 | 11 | 23 | 2 | 13 | >100 | T/C (Mus musculus [27]): 9 days
9 | CC[C@@]1(O)C(=O)OCc2c1cc1n(c2=O)Cc2c-1nc1cc3c(cc1c2Cn1ccnc1)OCCO3 | < 500 | – | – | – | – | – | –
10 | CC[C@@]1(O)C(=O)OCc2c1cc1n(c2=O)Cc2c-1nc1cc3c(cc1c2C[n+]1ccncc1)OCO3 | 1400 | 6 | 23 | 4 | 46 | 80 | T/C (Mus musculus [28]): 11 days
11 | CC[C@@]1(O)C(=O)OCc2c1cc1n(c2=O)Cc2c-1nc1cc3c(cc1c2Cn1cc[n+](C)c1)OCO3 | > 3500 | 110 | 1000 | 9 | 75 | 100 | BW loss (Mus musculus [29]): 12%; BW loss (Mus musculus [14]): 16%; BW loss (Mus musculus [30]): 4%; Efficacy (Mus musculus [31]): 3.84; Efficacy (Mus musculus [32]): 6.74; Efficacy (Mus musculus [21]): 2.85; Deaths (Mus musculus [33]): 0; Deaths (Mus musculus [22]): 0; Deaths (Mus musculus [34]): 0; T/C (Mus musculus [27]): 14 days
12 | COc1cccc2c1C(=O)c1c(O)c3c(c(O)c1C2=O)C[C@@](O)(C(=O)CO)C[C@@H]3O[C@H]1C[C@H](N)[C@H](O)[C@H](C)O1 [DOXORUBICIN] | > 2000 | – | – | 160 | – | – | –
13 | CC[C@@]1(O)C(=O)OCc2c1cc1n(c2=O)Cc2c-1nc1cc3c(cc1c2C[n+]1ccc(CO)cc1)OCCO3 | 1100 | – | – | – | – | – | –
14 | CC[C@@]1(O)C(=O)OCc2c1cc1n(c2=O)Cc2c-1nc1cc3c(cc1c2C[n+]1cccc(CO)c1)OCCO3 | 1200 | – | – | – | – | – | –
15 | CC[C@@]1(O)C(=O)OCc2c1cc1n(c2=O)Cc2c-1nc1cc3c(cc1c2C[n+]1ccccc1)OCCO3 | 1800 | 85 | 84 | 1 | 84 | – | –
